Reference: ChEMBL document CHEMBL4371092, “3,4- seco-Norclerodane Diterpenoids from the Roots of Polyalthia laui” (J Nat Prod, 2019)

Assays:
[1] = Therapeutic index, ratio of CC50 for human C8166 cells to EC50 for HIV1 3B infected in human MT4 cells; assay type: toxicity, cell-based; settings: read-out: Ratio CC50/EC50
Summary of the method: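 TI was computed as CC50/EC50. CC50 came from an MTT cytotoxicity assay on C8166 cells, and EC50 from inhibition of HIV-1 cytopathic effect, with AZT as the positive control.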

[2] = Cytotoxicity against human C8166 cells after 72 hrs by MTT assay; assay type: cell-based
Summary of the method: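 C8166 cells were tested for cytotoxicity by MTT assay, with CC50 defined as the 50% cytotoxic concentration.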

MCF7 = test: Cytotoxicity against human MCF7 cells after 72 hrs by MTT assay; assay type: cell-based; settings: MCF7, 72 h
Summary of the method: (§1)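 Human tumour lines MCF7 (breast), HeLa (cervical carcinoma) and A549 (lung adenocarcinoma) were tested by MTT assay for cytotoxicity, with doxorubicin as the positive control.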

HeLa = test: Cytotoxicity against human HeLa cells after 72 hrs by MTT assay; assay type: cell-based; summary of the method: as §1
[3] = tested on: Human immunodeficiency virus 1; test: Antiviral activity against HIV1 3B infected in human MT4 cells assessed as reduction in virus-induced cytopathic effect by measuring number of syncytia after 3 days by inverted microscopic method; assay type: functional, organism-based; settings: Human immunodeficiency virus 1, 3B, MT4, 72 h
Summary of the method: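 Anti-HIV-1 activity was scored as inhibition of viral cytopathic effect, and EC50 was taken as the 50% effective concentration. AZT (3′-azido-3′-deoxythymidine) was run as the positive control.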

A549 = test: Cytotoxicity against human A549 cells after 72 hrs by MTT assay; assay type: cell-based; settings: A549, 72 h; summary of the method: as §1

## CC1=C(C(=O)O)C[C@@H]2[C@@](C)(CC/C(=C/C(=O)O)CO)[C@H](C)CC[C@@]12C
[1]
  selectivity ratio: > 8.5
[2]
  CC50 at 72 h: > 200 µM
MCF7
  IC50: > 10 µM
HeLa
  IC50: > 10 µM
[3]
  EC50: 23.1 µM
A549
  IC50: > 10 µM

## C/C(=C\C(=O)O)CC[C@@]1(C)[C@H](C)CC[C@]2(C)[C@@H]1CC[C@@H](O)[C@]2(C)O
[1]
  selectivity ratio: > 7.3
[2]
  CC50 at 72 h: > 200 µM
MCF7
  IC50: > 10 µM
HeLa
  IC50: > 10 µM
[3]
  EC50: 27.4 µM
A549
  IC50: > 10 µM

## CC(=O)[C@]1(C)CC[C@@H](C)[C@](C)(CC/C(C)=C/C(=O)O)[C@H]1CC(=O)O
[1]
  selectivity ratio: > 16.4
[2]
  CC50 at 72 h: > 200 µM
MCF7
  IC50: > 10 µM
HeLa
  IC50: > 10 µM
[3]
  EC50: 12.2 µM
A549
  IC50: > 10 µM

## C[C@@H]1CC[C@@]2(C)C(C(=O)O)=CCC[C@@H]2[C@@]1(C)CC/C(=C\C(=O)O)C(=O)O
[1]
  selectivity ratio: > 16.4
[2]
  CC50 at 72 h: > 200 µM
MCF7
  IC50: > 10 µM
HeLa
  IC50: > 10 µM
[3]
  EC50: 19.8 µM
A549
  IC50: > 10 µM

## Cc1cn([C@H]2C[C@H](N=[N+]=[N-])[C@@H](CO)O2)c(=O)[nH]c1=O [ZIDOVUDINE]
[1]
  selectivity ratio: 338000
[2]
  CC50 at 72 h: 5230 µM
[3]
  EC50: 0.02 µM

## CC1=CC(=O)C[C@@H]2[C@@](C)(CC/C(=C\C(=O)O)C(=O)O)[C@H](C)CC[C@@]12C
[1]
  selectivity ratio: > 5.7
[2]
  CC50 at 72 h: > 200 µM
MCF7
  IC50: > 10 µM
HeLa
  IC50: > 10 µM
[3]
  EC50: 35.2 µM
A549
  IC50: > 10 µM

## CO[C@@H]1OC(=O)C=C1CC[C@@]1(C)[C@H](C)CC[C@@]2(C)C(C)=C(C=O)C[C@H]12
[1]
  selectivity ratio: > 11.9
[2]
  CC50 at 72 h: > 200 µM
MCF7
  IC50: > 10 µM
HeLa
  IC50: > 10 µM
[3]
  EC50: 16.8 µM
A549
  IC50: > 10 µM
